OX1R antag-1: blocks the human orexin 1 receptor. OX1R-expressing cells, FRET antagonist read-out. inhibition, % at 6.6 µM. actives 1.8% (n = 330,000). AID 485270; in the data active = inhibition mostly above about 38%, no sharp cut-off; inactive = mostly below about 40%;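 also: 0% = agonist challenge alone and 100% = reference antagonist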
Target sequence (O43613 whole entry, looked up): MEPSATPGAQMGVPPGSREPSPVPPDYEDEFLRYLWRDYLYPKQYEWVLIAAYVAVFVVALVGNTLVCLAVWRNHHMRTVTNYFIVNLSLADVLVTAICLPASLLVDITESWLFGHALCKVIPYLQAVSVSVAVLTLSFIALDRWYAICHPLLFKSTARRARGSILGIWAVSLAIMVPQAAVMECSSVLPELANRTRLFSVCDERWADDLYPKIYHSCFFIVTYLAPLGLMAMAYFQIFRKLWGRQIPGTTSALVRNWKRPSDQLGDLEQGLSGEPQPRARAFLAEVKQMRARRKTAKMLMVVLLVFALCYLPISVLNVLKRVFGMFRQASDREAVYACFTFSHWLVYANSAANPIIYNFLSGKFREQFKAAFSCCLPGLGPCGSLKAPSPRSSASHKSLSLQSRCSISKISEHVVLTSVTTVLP
M1 ag parental: counter-screen for M1 agonists: effect in parental CHO-K1 cells. Fluo-8 calcium fluorescence; scaled to maximal ATP response, vehicle zero. activation, % at 3 µM. AID 602248. actives 0.48% (n = 360,000); in the data active = activation above about 15%;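 also: untransfected CHO-K1 host cells lacking M1 receptor as counterscreen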
CHO-K1 Ca antag: nonselective inhibitor or artifact in parental CHO-K1 cells | inhibition, % at 3 µM | actives 0.6% (n = 360,000) | AID 602250 | ATP-induced calcium, Fluo-8 fluorescence;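 active = inhibition above a per-plate cutoff, the plate's mean sample inhibition plus 3 SD, cut at about 24% in these data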;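 also: 0% = DMSO plus EC80 ATP and 100% = DMSO alone without ATP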
CHO-K1 Ca PAM: M1 PAM counterscreen hit in parental CHO-K1 cells; ATP EC20, Fluo-8 calcium fluorescence; 0% at ATP EC20, 100% at ATP max; activation, % at 3 µM; actives 0.02% (n = 360,000);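 active = activation above the run cutoff, the mean activation of all test compounds plus 3 SD, cut at about 40% in these data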;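 also: peak over basal fluorescence ratio in a 140 s read after ATP addition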
OX1R antag-2: blocks the human orexin 1 receptor | O43613 | CHO/OX1R cells, Fluo-8 calcium fluorescence, orexin A | inhibition, % at 5 µM | actives 0.43% (n = 330,000) | AID 434989;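 active = inhibition above its plate's threshold, mean inhibition of all tested compounds on the plate plus 3 SD, cut at about 37% in these data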;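 also: 0% = orexin A challenge wells and 100% = SB-334867-A antagonist wells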
CHO parental Ca: signal in parental CHO cells, OX1R antagonist counter-screen; AID 463079; inhibition, % at 5.6 µM; parental CHO-K1, ATP-induced calcium, Fluo-8 fluorescence; actives 0.63% (n = 330,000);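 active = inhibition above that plate's mean sample inhibition plus 3 SD, cut at about 26% in these data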;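 also: 0% = ATP-challenged DMSO wells and 100% = DMSO wells without ATP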
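Material – parental CHO cells · Reagent – ATP stimulus · Compound – single nominal dose of 5.6 µM per compound · Detection – Fluo-8 fluorescence · Read-out basis – percent inhibition of calcium signal · Controls – ATP-challenged DMSO wells low, unchallenged DMSO wells high · Repeats – no replicates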
* = called active by the depositor; / = no result given. Shown are actives, neighbours in structure and some others; about 2.9% of the full set was active somewhere.

SMILES | OX1R antag-1 | M1 ag parental | CHO-K1 Ca antag | CHO-K1 Ca PAM | OX1R antag-2 | CHO parental Ca
CCOc1ccc(-c2cc(C(=O)NCc3ccc(C(F)(F)F)cc3)[nH]n2)c(C)c1 | / | -0.2 | -0.1 | -7.7 | / | /
COc1cc(CNn2c(C)n[nH]c2=S)cc(Br)c1OCc1ccc(F)cc1 | 29.2 | 4.1 | -5.1 | 24.6 | -19.6 | -6.8
COC(=O)c1cc(C(=O)OCC(=O)NC2CCCCCCC2)cc([N+](=O)[O-])c1 | 18.3 | -0.3 | 5.3 | -7.4 | -15.5 | -8.0
COc1ccccc1CNC(=O)C(=O)NCCC1CCCCN1S(=O)(=O)c1ccc(C)cc1 (stereo unspecified) | 33.9 | 2.5 | 3.1 | 18.6 | -15.7 | 2.1
Cc1cc(C)c(NC(=O)C2CCCN2CCC(C)C)c(C)c1 (stereo unspecified) | 10.3 | 0.7 | -5.6 | 14.0 | -16.5 | -2.9
COC(=O)[C@@H]1CCCN1C(=O)c1ccc(OC2CCN(Cc3ccccn3)CC2)cc1 | -2.5 | -0.3 | -12.8 | -9.7 | 7.3 | -5.3
CCCCN(C(=O)CSc1nnc(-c2ccc(OC)cc2)n1CC)c1c(N)n(Cc2ccccc2)c(=O)[nH]c1=O | -3.0 | -0.4 | 27.6* | -12.2 | -3.3 | 5.6
Cn1c(C(=O)NCC2CCCO2)cc2c(=O)n3ccccc3nc21 (stereo unspecified) | 23.0 | 0.4 | -1.8 | 5.0 | -12.9 | 3.1
Cc1onc(-c2ccccc2)c1C(=O)NC(=S)NNC(=O)c1ccncc1 | 10.2 | -0.5 | 4.5 | -3.4 | 8.4 | -7.4
Cc1ccc(C)c(NC(=O)c2ccccc2NS(=O)(=O)c2cc([N+](=O)[O-])ccc2C)c1 | 55.1* | 14.0 | 14.0 | -4.7 | 6.9 | 7.0
S=C(NCCc1ccccn1)Nc1ccccc1Cl | 6.0 | -0.1 | 27.0* | -15.7 | -13.3 | -3.7
COc1ccc(/C=C/c2cc[n+](C(=O)Cc3ccccc3)cc2)cc1 | 72.7* | 0.3 | -7.5 | 0.6 | -10.2 | -1.3
COc1ccc(CN(C)C(=O)CNC(=O)c2cccs2)c(OC)c1 | 6.5 | 0.3 | 16.2 | -1.6 | -7.9 | -4.2
COc1ccc(CC(=O)NC(C)c2nnc(SCC(=O)Nc3nc(C)cs3)n2C)cc1 (stereo unspecified) | 7.6 | -0.1 | 30.6* | -6.4 | -7.4 | 2.8
COc1cc(C2NC(=O)NC(c3ccccc3)=C2C(C)=O)cc([N+](=O)[O-])c1O (stereo unspecified) | 36.4 | 0.4 | -11.2 | 12.8 | -11.9 | -7.8
Cc1ccc(OCC(=O)N2N=C(C(F)(F)F)CC2(O)C(C)(C)C)cc1C (stereo unspecified) | 28.9 | 2.1 | 4.3 | 20.8 | 29.7 | 80.0*
Nc1nonc1C(=O)NCCN=Cc1cc(Cc2ccccc2)cc(Br)c1O | 11.8 | 0.5 | 2.5 | 1.8 | 16.1 | 62.5*
O=C(Nc1ccccc1C(=O)Nc1nnc(C(F)(F)F)s1)c1ccccc1 | 72.1* | 9.4 | 26.3* | -10.3 | 54.0* | 59.4*
COCc1ccc(CN2CCC(C(=O)Nc3cccc(-c4cscn4)c3)CC2)o1 | -5.5 | 2.9 | -8.3 | 5.3 | -31.3 | -34.0
O=C(COC(=O)c1ccc([N+](=O)[O-])s1)c1ccc[nH]1 | 60.7* | 1.9 | 2.9 | -4.2 | 15.8 | -6.8
O=C(c1ccco1)N1CCN(C(=S)Nc2ccc(F)c(Cl)c2)CC1 | 13.1 | 3.5 | -7.3 | -14.1 | -4.7 | -2.5
CNc1nc(N/N=C/c2cc([N+](=O)[O-])ccc2F)nc(Nc2ccccc2)n1 | / | 2.4 | -8.0 | -10.7 | / | /
CCOc1ccc(N2C(=O)CN(CC(=O)OC)C2=S)cc1 | 22.0 | -0.1 | -6.6 | 16.5 | -13.7 | -2.7
O=C(CNC(=O)c1ccc(S(=O)(=O)N2CCCC2)cc1)N/N=C/c1ccc(Cl)cc1 | 13.4 | -0.1 | 5.8 | 6.4 | -22.8 | -18.4
COC(=O)Nc1ccc(S(=O)(=O)N2CCC(Cc3ccccc3)CC2)cc1 | 14.2 | 0.1 | 16.4 | 1.7 | 20.5 | 44.5*
SMILES | OX1R antag-1 | M1 ag parental | CHO-K1 Ca antag | CHO-K1 Ca PAM | OX1R antag-2 | CHO parental Ca
Cc1ccc(S(=O)(=O)CCN2C=CC(C(F)(F)F)=NCC2)cc1 | 1.0 | 16.8* | 2.1 | 10.9 | -16.1 | -8.3
Cc1ccc(/C=c2\sc3n(c2=O)CN(c2ccc(Br)cc2)CN=3)o1 | 23.3 | -0.4 | -1.6 | 0.7 | 7.9 | 2.6
Cc1ccc(NC(=O)CN(C)C(=O)CSc2nc3ccccc3c(=O)n2Cc2ccco2)cc1 | 32.9 | 0.8 | -12.6 | 15.3 | -23.4 | -25.1
CC(C)C(NS(=O)(=O)c1ccccc1)C(=O)NC1CCCC1 (stereo unspecified) | 13.1 | 0.8 | -16.2 | 5.0 | -3.3 | -7.2
Cc1ccc(-n2nnnc2SCCNS(=O)(=O)c2ccccc2)cc1C | 7.6 | 6.3 | -14.4 | 5.8 | -4.9 | -27.0
O=C(COc1cccnc1[N+](=O)[O-])Nc1cc(S(=O)(=O)N2CCCCC2)ccc1Cl | 18.3 | 0.1 | -6.4 | 7.1 | -20.0 | -12.3
Cc1cc(OCC(=O)Nc2ccncc2)c(C)cc1Br | 28.5 | 14.2 | 31.8* | -15.2 | 13.6 | 57.7*
Cc1ccc(C(=O)O)cc1NCc1ccncc1 | 8.3 | 0.3 | 4.4 | -17.4 | -0.7 | -12.2
Cc1ncc(C[n+]2ccc(C)c(C)c2)c(N)n1 | 20.4 | 0.2 | 7.1 | -13.4 | -2.5 | -3.8
COc1ccc(CCn2c(=N)c(C(=O)NC3CCCC3)cc3c(=O)n4ccccc4nc32)cc1OC | 16.6 | 1.1 | 4.2 | -19.3 | -17.9 | 1.3
CC(C)(C)C(=O)NC(=S)NNC(=O)c1ccc(Cl)cc1Cl | 0.2 | 119.1* | 58.7* | -32.0 | 63.4* | 52.3*
C=CCc1cccc(/C=N/NC(=O)C(=O)Nc2ccc(C)cc2)c1O | 48.8* | -0.4 | -7.4 | 10.5 | -15.7 | -13.5
CCN(CC)CCn1c2ccccc2c2nc3ccccc3nc21 | 66.6* | 2.1 | -6.2 | 7.2 | -2.4 | -10.7
COc1cccc(C(=O)NC2CCCc3c2cnn3-c2ccc(C)c(C)c2)c1OC (stereo unspecified) | 7.8 | 8.0 | 38.4* | -12.0 | -20.2 | -16.0
CCCCC(=O)Nc1nc2ccc3nc(C)sc3c2s1 | 51.6* | -0.5 | -19.1 | 23.6 | -11.0 | -17.9
COc1cccc(NC(=O)CN(C)C(=O)CSc2nc3ccccc3s2)c1 | 53.7* | 3.6 | -10.2 | 13.7 | 9.0 | -7.1
COc1ccccc1N(CC(O)Cn1nc(C)cc1C)S(=O)(=O)c1ccccc1 (stereo unspecified) | 47.4* | 0.4 | -6.0 | 0.5 | 11.1 | -12.2
C=CCNC(=O)C1CC(=O)N(c2ccc(OCC(=O)Nc3c(C)cccc3C)cc2)C1 (stereo unspecified) | 0.9 | 2.0 | -15.3 | -2.8 | -12.5 | -4.2
COc1ccc(S(=O)(=O)N2CCN(C(=O)c3ccc(=O)[nH]n3)CC2)cc1OC | / | 16.2* | 7.5 | 2.5 | / | /
O=C(NC1CCCC1)C(NS(=O)(=O)c1cccc2nsnc12)c1ccccc1 (stereo unspecified) | 53.2* | -0.3 | -4.9 | 4.1 | -28.0 | -21.7
CN(CC(=O)NNC(=O)CNC(=O)c1cccs1)S(=O)(=O)c1ccc(Cl)cc1 | 11.6 | 0.6 | -2.0 | -6.3 | 2.6 | 5.5

Screens (PubChem BioAssay)
